High-throughput results as filed in PubChem.
KDM4C inh – inhibitors of human demethylase GASC-1 KDM4C; GST-KDM4C 2-372, H3K9me3 peptide, LANCE TR-FRET; inhibition, % at 12.5 µM; 96,000 tested, 0.15% active;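 active means mean replicate inhibition above about 25%, with at least 55% of replicates also reaching it, limit read from the data, passing the limit was not always enough; inconclusive means only one of those two conditions met; inactive means neither condition met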
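Test system: N-terminal GST-fused human GASC-1 (KDM4C) fragment, residues 2-372; quantity: GASC-1 enzyme at 10 nM final in reaction; dosing: single dose; schedule: 30 min demethylation and 1 h detection at room temperature; signal: LANCE TR-FRET, excitation 340 nm, emissions 618 and 671 nm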
Pf Dd2 growth – P. falciparum Dd2 growth inhibition. 94,000 tested, 2.3% active. activity change, % at 10 µM. SYBR Green, 72 h; stronger effect = lower value; in the data active means activity change below about -80%; inconclusive means no clear call, values can overlap the other calls
IDH1 mut inh – blocks human IDH1 R132H reductase activity. diaphorase/resazurin fluorescence, 60 min. 70,000 tested, 0.18% active. O75874. inhibition, % at 10 µM; in the data active means inhibition above about 34%; inconclusive means no clear call, values can overlap the other calls; inactive means below about 11%;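 further: 0% = DMSO and 100% = no enzyme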
Target sequence (O75874 whole entry R132H): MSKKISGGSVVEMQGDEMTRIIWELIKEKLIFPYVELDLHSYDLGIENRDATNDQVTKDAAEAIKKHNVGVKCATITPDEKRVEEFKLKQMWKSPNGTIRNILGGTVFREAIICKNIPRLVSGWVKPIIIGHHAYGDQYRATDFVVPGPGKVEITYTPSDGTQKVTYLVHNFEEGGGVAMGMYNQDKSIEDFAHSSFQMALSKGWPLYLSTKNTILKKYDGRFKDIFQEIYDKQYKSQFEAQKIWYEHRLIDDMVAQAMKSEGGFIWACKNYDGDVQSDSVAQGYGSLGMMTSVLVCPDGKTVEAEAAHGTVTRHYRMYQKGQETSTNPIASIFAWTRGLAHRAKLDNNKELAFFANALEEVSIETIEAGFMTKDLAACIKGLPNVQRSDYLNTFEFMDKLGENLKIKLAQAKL
T cruzi growth-1 – blocks T. cruzi growth in NIH3T3 culture; 77,000 tested, 5.9% active; T. cruzi beta-gal in NIH3T3, GalScreen luminescence, 90 h; inhibition, % at 8.34 µM; AID 624255;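 active means mean inhibition above about 93%, with at least 55% of replicates each passing it, limit read from the data, passing the limit was not always enough; inconclusive means only one of those two conditions holds; inactive means neither condition holds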
T cruzi growth-2 – Trypanosoma cruzi proliferation inhibition. 5,600 tested, 72% active. inhibition, % at 8.35 µM. T. cruzi beta-gal in NIH3T3, GalScreen luminescence, 90 h. shares compounds with T cruzi growth-1;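 active means mean replicate inhibition above about 95% and at least 55% of replicates individually reaching it, limit read from the data; inconclusive means only one of the two criteria is met; inactive means neither criterion is met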
T cruzi growth-3 – inhibitors of T. cruzi proliferation. inhibition, % at 2.09 µM. AID 651740. T. cruzi beta-gal in NIH3T3, GalScreen luminescence, 90 h. shares compounds with T cruzi growth-1. 5,600 tested, 21% active;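 active means mean inhibition above about 95%, with at least 55% of replicates also reaching it, limit read from the data; inconclusive means meets just one of the two conditions; inactive means meets neither condition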;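 further: plate controls were neutral control median for no effect and positive control median for full effect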
3T3 cytotox – cytotoxicity in mouse NIH/3T3 fibroblasts | shares compounds with T cruzi growth-1 | NIH/3T3 viability, CellTiter-Glo ATP luminescence, 90 h | cytotoxicity (signal decrease), % at 8.35 µM | 5,600 tested, 14% active | AID 651742;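 active means mean signal decrease across replicates above about 35% based on untreated-well scatter, with enough replicates individually passing, limit read from the data; inconclusive means no rule stated though some were filed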;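 further: 0% = median of neutral control wells and 100% = median of positive control wells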
NIH3T3 tox 2 – NIH/3T3 (mouse) viability loss. inhibition, % at 24.9 µM. NIH/3T3 viability, CellTiter-Glo ATP luminescence, 90 h. shares compounds with T cruzi growth-1. 5,600 tested, 56% active;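 active means mean loss of cell viability signal at or above a set limit, and enough replicates individually reaching it; inconclusive means meets only the mean limit or only the replicate share; inactive means meets neither condition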;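 further: 0% = median of neutral control wells and 100% = median of positive control wells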
The depositor's hits bear a star; ? = inconclusive; nt = no result shown. Sampled rows, rich in hits. Any-hit rate of the full collection: about 5.9%.

SMILES	KDM4C inh	Pf Dd2 growth	IDH1 mut inh	T cruzi growth-1	T cruzi growth-2	T cruzi growth-3	3T3 cytotox	NIH3T3 tox 2
C[C@H](CO)N1C[C@H](C)[C@@H](CN(C)C(=O)Nc2ccc(C(F)(F)F)cc2)OCCCC[C@H](C)Oc2ccc(NC(=O)NC3CCCCC3)cc2C1=O	1.5	-78.8	nt	112.8*	104.9*	105.0*	6.0	11.2
COc1ccccc1NC(=O)CSc1nc2ccccc2c(=O)n1-c1ccc(C)cc1	nt	nt	0.6	nt	nt	nt	nt	nt
CC=Cc1ccc2n(c1=O)C[C@@H]1[C@@H](CO)[C@H](C(=O)NCc3ccccc3Cl)N(S(C)(=O)=O)[C@H]21 (mixture of isomers)	0.2	nt	nt	97.5*	80.7	8.3	-12.7	2.0
COC(=O)CNC(=O)c1cc2nc(-c3ccc(C)c(C)c3)cc(C(F)(F)F)n2n1	nt	nt	2.4	nt	nt	nt	nt	nt
COc1cccc(-c2ccc3c(c2)O[C@H](CN(C)Cc2cccnc2)[C@@H](C)CN([C@H](C)CO)S3(=O)=O)c1	6.9	-48.7	-0.4	113.0*	98.0*	108.3*	64.0*	85.6*
C[C@@H]1CN([C@H](C)CO)C(=O)c2cc(NC(=O)Cc3ccccc3)ccc2O[C@@H](C)CCCCO[C@H]1CN(C)C(=O)Nc1ccc2c(c1)OCO2	0.0	-74.2	4.0	52.7	nt	nt	nt	nt
Cc1nc(SCC(=O)N(c2ccccc2)c2ccccc2)n[nH]1	nt	nt	-0.2	nt	nt	nt	nt	nt
O=C(C[C@@H]1C[C@@H]2c3cc(NC(=O)Cc4ccncc4)ccc3O[C@@H]2[C@H](CO)O1)NCc1ccccc1	-1.8	-39.1	0.1	-2.2	nt	nt	nt	nt
CCN(CC(=O)Nc1ccccc1OC)S(=O)(=O)c1ccc2ccccc2c1	nt	nt	-0.4	nt	nt	nt	nt	nt
COc1ccc(-c2ccc3c(c2)O[C@@H](CN(C)C(=O)c2ccccc2F)[C@@H](C)CN([C@H](C)CO)S3(=O)=O)cc1	-3.5	-73.0	-2.2	85.6	nt	nt	nt	nt
C[C@@H]1CCCCO[C@H](CN(C)C(=O)c2ccccc2)[C@@H](C)CN([C@H](C)CO)C(=O)c2cc(NC(=O)Nc3ccc(C(F)(F)F)cc3)ccc2O1	0.4	1.1	-2.3	?	105.8*	59.0	4.8	32.9*
O=C(Nc1ccc(Cl)cc1)N[C@@H]1CC[C@@H](CCn2cc(-c3ccccc3F)nn2)O[C@H]1CO	0.2	-18.7	0.2	105.4*	104.2*	35.5	26.2	8.9
C[C@H](CO)N1C[C@H](C)[C@@H](CN(C)C(=O)C2CC2)OCc2ccccc2-c2c(n(C)c3ccccc23)C1=O	1.1	-21.7	nt	89.0	nt	nt	nt	nt
C[C@H](CO)N1C[C@H](C)[C@@H](CN(C)C(=O)NC2CCCCC2)OCCCC[C@H](C)Oc2ccc(NC(=O)Nc3ccc(F)cc3)cc2C1=O	-0.5	3.3	1.4	105.2*	102.5*	26.8	11.7	24.0
C[C@@H]1CCCCO[C@@H](CN(C)Cc2ccc(Cl)c(Cl)c2)[C@H](C)CN([C@@H](C)CO)C(=O)c2cc(NC(=O)Nc3ccccc3)ccc2O1	-0.7	-71.7	-13.5	69.5	nt	nt	nt	nt
CS(=O)(=O)N1[C@H](C#N)[C@H](c2ccc(C#CC3CCCCC3)cc2)[C@@H]1CO	-0.2	-42.0	nt	?	100.9*	107.5*	2.0	42.2*
Cn1cnc(S(=O)(=O)N2CC[C@@H]3[C@H](CO)Nc4ccc(-c5ccccc5)cc4[C@@H]32)c1	-1.0	-29.7	nt	101.1*	101.5*	48.1	10.3	-1.0
C[C@@H]1CN([C@@H](C)CO)S(=O)(=O)c2ccc(C#CCN(C)C)cc2O[C@@H]1CN(C)C(=O)C1CCC1	1.0	1.7	nt	94.0	nt	nt	nt	nt
COC(=O)c1ccc(-n2nnnc2SCC(=O)Nc2ccccc2)cc1	nt	nt	-0.2	nt	nt	nt	nt	nt
COc1ccc(NC(=O)Nc2ccc3c(c2)C(=O)N([C@H](C)CO)C[C@H](C)[C@@H](CN(C)C(=O)Nc2ccc(C(F)(F)F)cc2)OCCCC[C@H](C)O3)cc1	1.3	-90.0*	0.5	?	111.6*	107.5*	10.3	1.4
CCOc1ccc2nc(SCC(=O)Nc3c(C)cccc3C)[nH]c2c1	nt	nt	-0.5	nt	nt	nt	nt	nt
Cc1ccccc1S(=O)(=O)N1CC[C@@H]2[C@H]1c1cc(-c3ccccc3)ccc1N(C)[C@H]2CO	-0.5	-70.3	nt	97.8*	107.4*	115.0*	12.2	103.3*
